Here are results for 19 compounds from ChEMBL document CHEMBL1133771, “Synthesis and pharmacological evaluation of new pyrazolidine-3, 5-diones as AT(1) angiotensin II receptor antagonists” (J Med Chem, 2000).

Assay [1] concerns the target T1, Type-1 angiotensin II receptor (Homo sapiens, UniProt P30556).
T1 sequence (P30556 whole entry): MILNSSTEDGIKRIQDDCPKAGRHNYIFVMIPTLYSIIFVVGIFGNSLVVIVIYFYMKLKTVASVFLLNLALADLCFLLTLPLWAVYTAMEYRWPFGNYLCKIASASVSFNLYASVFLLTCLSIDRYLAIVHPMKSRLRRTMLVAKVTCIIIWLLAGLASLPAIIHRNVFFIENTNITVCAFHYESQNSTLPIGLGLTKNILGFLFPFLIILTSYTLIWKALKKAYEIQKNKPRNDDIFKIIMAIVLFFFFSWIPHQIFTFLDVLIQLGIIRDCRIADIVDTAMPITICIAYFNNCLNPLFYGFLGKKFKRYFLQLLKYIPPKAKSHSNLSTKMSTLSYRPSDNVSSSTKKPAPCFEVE
Description: Binding affinity against AT1 in human hepatoma cell line, PLC-PRF-5. The gist of the method: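 Crude membranes from PLC-PRF human hepatoma cells were prepared by lysis in ice-cold Tris/HCl 50 mM, MgCl2 2 mM, pH 7.4, then spun at 30000g. 100 µg protein was incubated 1 h at 25 °C with 3 nM [3H]AII. Nonspecific binding was taken with 1 µM losartan. Compounds were tested at 10-10–10-5 M, with filtration and scintillation counting.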

Assay [2] has as its target T2, Angiotensin II receptor (Homo sapiens, UniProt P30556+P50052).
T2 sequence (P30556 whole entry): T1 sequence (P30556 whole entry)
T2 sequence (P50052 whole entry): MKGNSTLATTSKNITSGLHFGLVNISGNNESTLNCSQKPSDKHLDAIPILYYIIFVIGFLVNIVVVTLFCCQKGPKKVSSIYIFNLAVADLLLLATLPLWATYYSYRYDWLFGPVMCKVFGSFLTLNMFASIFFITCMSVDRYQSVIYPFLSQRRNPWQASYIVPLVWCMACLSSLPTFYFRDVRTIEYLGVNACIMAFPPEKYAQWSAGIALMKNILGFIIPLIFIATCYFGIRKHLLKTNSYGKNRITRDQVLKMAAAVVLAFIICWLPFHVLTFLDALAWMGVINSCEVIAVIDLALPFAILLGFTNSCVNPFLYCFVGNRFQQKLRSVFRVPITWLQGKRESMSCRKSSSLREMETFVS
Briefly: (§1) In vitro antagonist activity, Inhibition of angiotensin II (50 nM) mediated increase in cytosolic [Ca2+] conc. in PLC-PRF-5 cells. In kind it is functional, cell-based. A digest of the protocol: (§2)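 PLC-PRF-5 cells were preincubated with compound, then stimulated with 50 nM angiotensin II. The rise in intracellular cytosolic Ca2+ concentration was measured, and inhibition of that rise is given as IC50.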

The nature of assay [3]: as §1. The format is functional, cell-based. To be noted: Homo sapiens. The gist of the method: as §2

For `CCCCCN1C(=O)C2(CCCC2)C(=O)N1Cc1ccc(-c2ccccc2S(=O)(=O)NC(=O)c2ccccc2)cc1`, the Ki (as a rule, a measure of affinity in units of concentration, obtained from inhibition or displacement) in assay [1] came to 25 nM. Also, the IC50 (usually the point on the concentration scale where inhibition reaches its midpoint) in assay [2] was 28 nM. For the compound `CCCCN1C(=O)C2(CCCC2)C(=O)N1Cc1ccc(C(=O)Nc2ccccc2C(=O)O)cc1`, affinity in assay [1] was put at a Ki of 2000 nM. This counts as single-digit micromolar. In assay [1], `CCCCN1C(=O)C2(CCCC2)C(=O)N1Cc1ccc(-c2ccccc2S(=O)(=O)NC(=O)c2ccccc2)cc1` displayed a Ki of 10 nM. Further, the IC50 in assay [2] was 12 nM. Compound `CCCCN1C(=O)C(C)(CCCC)C(=O)N1Cc1ccc(-c2ccccc2S(=O)(=O)NC(=O)c2ccccc2)cc1` (configuration not stated) showed a Ki in assay [1] of 32 nM. Moreover, in assay [3], the IC50 stood at 33 nM. As to `CCCCN1C(=O)C2(CCCC2)C(=O)N1Cc1ccc(-c2ccccc2-c2nn[nH]n2)cc1`, the Ki in assay [1] amounted to 25 nM. The same compound showed an IC50 in assay [2] of 22 nM. `CCCCN1C(=O)C2(CCCC2)C(=O)N1Cc1ccc(-c2ccccc2S(N)(=O)=O)cc1` gave a Ki in assay [1] greater than 10000 nM. The compound `O=C1N(Cc2ccc(-c3ccccc3-c3nn[nH]n3)cc2)N(c2ccccc2)C(=O)C12CCCC2` returned an IC50 in assay [2] of 89 nM. This counts as double-digit nanomolar. In assay [1], `CCCCN1C(=O)C2(CCCC2)C(=O)N1Cc1ccc(NC(=O)c2ccccc2C(=O)O)cc1` gave a Ki of 398 nM. With `CCCN1C(=O)C2(CCCC2)C(=O)N1Cc1ccc(-c2ccccc2S(=O)(=O)NC(=O)c2ccccc2)cc1`, the Ki in assay [1] is 40 nM. This compound also gave an IC50 in assay [2] of 52 nM.

`CCCCN1C(=O)C2(CCCC2)C(=O)N1Cc1ccc(-c2ccccc2)cc1` yielded a Ki in assay [1] greater than 10000 nM. The same measure, in the same setting: then `O=C1N(Cc2ccccc2)N(Cc2ccc(-c3ccccc3-c3nn[nH]n3)cc2)C(=O)C12CCCC2`, with 402 nM. Compound `CCCCC(=O)NS(=O)(=O)c1ccccc1-c1ccc(CN2C(=O)C3(CCCC3)C(=O)N2CCCC)cc1` displayed a Ki in assay [1] of 13 nM. The same compound showed an IC50 in assay [2] of 15 nM.

In assay [1], `CCCCN1C(=O)C2(CCCC2)C(=O)N1Cc1ccc(C(=O)Nc2cccc(C(=O)O)c2)cc1` gave a Ki greater than 10000 nM. As to `CCCCN1C(=O)C2(CCCC2)C(=O)N1Cc1ccc(-c2ccccc2C(=O)O)cc1`, affinity in assay [1] was put at a Ki of 3160 nM. That is a single-digit micromolar value.

Compound `CCCCN1C(=O)C(C)(C)C(=O)N1Cc1ccc(-c2ccccc2S(=O)(=O)NC(=O)c2ccccc2)cc1` registered a Ki in assay [1] of 42 nM. For the same compound, the IC50 in assay [2] is on record as 26 nM. For `CCCCN1C(=O)C2(CCCC2)C(=O)N1Cc1ccc(-c2ccccc2S(=O)(=O)NC(=O)NC2CCCCC2)cc1` the same measures were 32 nM and 38 nM. As for `CCCCN1C(=O)C2(CCCC2)C(=O)N1Cc1ccc(-c2ccccc2C#N)cc1`, the Ki in assay [1] was greater than 10000 nM. The compound `Cc1ccc(N2C(=O)C3(CCCC3)C(=O)N2Cc2ccc(-c3ccccc3-c3nn[nH]n3)cc2)cc1` yielded a Ki in assay [1] of 381 nM. This lies in the sub-micromolar range. In assay [1], `CCCCN1C(=O)C2(CCCC2)C(=O)N1Cc1ccc(-c2ccccc2S(=O)(=O)NC(C)(C)C)cc1` returned a Ki greater than 10000 nM.
